Source: PubChem (Johns Hopkins Ion Channel Center)
KCNQ1 pot: potentiators or activators of KCNQ1 channel, primary screen, cell-based, thallium flux, high-throughput; AID 2648, 2010; B-score at 10 µM; CHO-K1 KCNQ1, thallium flux FluxOR fluorescence; active compounds read high; Potassium voltage-gated channel subfamily KQT member 1 (Homo sapiens), P51787; hit rate 0.35% among 310,000;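 active = fluorescence ratio B-score, a plate-corrected score, at least three library SD, with initial intensity B-score within 5 SD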
Target sequence (P51787 whole entry, looked up): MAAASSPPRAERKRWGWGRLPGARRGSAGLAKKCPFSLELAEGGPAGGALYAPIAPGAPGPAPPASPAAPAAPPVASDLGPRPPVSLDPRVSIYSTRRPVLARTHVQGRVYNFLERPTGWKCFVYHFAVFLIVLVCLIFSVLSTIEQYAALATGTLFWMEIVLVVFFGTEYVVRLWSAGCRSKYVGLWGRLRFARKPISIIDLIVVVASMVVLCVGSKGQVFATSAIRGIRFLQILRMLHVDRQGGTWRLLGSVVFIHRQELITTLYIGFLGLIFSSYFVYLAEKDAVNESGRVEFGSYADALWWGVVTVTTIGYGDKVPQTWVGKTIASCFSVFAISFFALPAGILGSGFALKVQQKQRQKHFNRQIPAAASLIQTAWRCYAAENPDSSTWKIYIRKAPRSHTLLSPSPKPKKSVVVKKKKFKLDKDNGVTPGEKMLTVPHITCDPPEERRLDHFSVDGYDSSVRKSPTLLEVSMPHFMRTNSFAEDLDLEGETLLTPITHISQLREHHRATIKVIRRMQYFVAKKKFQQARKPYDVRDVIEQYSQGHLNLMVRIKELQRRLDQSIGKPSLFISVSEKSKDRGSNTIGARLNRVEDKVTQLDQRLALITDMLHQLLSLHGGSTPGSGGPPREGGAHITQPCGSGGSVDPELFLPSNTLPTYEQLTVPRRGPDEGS
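Assay system: CHO-K1 cells stably expressing KCNQ1; Medium: assay buffer with matched DMSO; Also added: K+/Tl+ depolarizing stimulus; Dosing: single dose; Timing: dye 90 min, compound 20 min, room temperature; Measured by: kinetic FluxOR thallium fluorescence, 10-s 1-Hz baseline, 110-s post-stimulus read; Read-out: peak-minus-minimum fluorescence over initial fluorescence, negative-control normalized, B-scored.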
KCNQ1 block: inhibitors of human KCNQ1 channel, primary screen, cell-based, thallium flux, high-throughput; CHO-K1 KCNQ1, FluxOR thallium flux fluorescence; active compounds read high; B-score at 10 µM; hit rate 1.3% among 310,000;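 active = compounds whose thallium flux B-score, printed positive for inhibition, exceeds three library SD while starting fluorescence stays within three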;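 note: channel opened by potassium depolarization with thallium stimulus after 20 min compound exposure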
hERG rescue: hERG rescue from dofetilide block, primary screen, cell-based, CHO-hERG, FluxOR thallium flux, dofetilide IC70 | Voltage-gated inwardly rectifying potassium channel KCNH2 (Homo sapiens), Q12809 | dofetilide IC70 present | activation (rescue from dofetilide block), less the hit threshold, % at 10 µM | hit rate 0.51% among 310,000;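 active = activation above the mean of controls blocked by dofetilide plus 5 SD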;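 note: thallium influx through hERG after potassium depolarization seen as dye fluorescence rise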
KCNK3 inh: human KCNK3 channel inhibitors, primary screen, CHO cells, FluxOR thallium flux, B-score | FluxOR fluorescence; active compounds read low | B-score at 10 µM | hit rate 0.84% among 340,000 | AID 602410, 2012;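 active = B-score under library mean minus 4 SD, starting fluorescence ratio at most library mean plus 5 SD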;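 note: more negative B-score means stronger inhibition of thallium flux through KCNK3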
KCNK9 inh: KCNK9 potassium channel inhibitors, primary screen, HEK293 cells, thallium flux | Potassium channel subfamily K member 9 (Homo sapiens), Q9NPC2 | FluxOR thallium flux fluorescence; active compounds read low | B-score at 10 µM | hit rate 1.2% among 310,000 | AID 488922, 2010;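 active = ratio B-score over 3 SD below the library mean, with starting fluorescence within 5 SD of its mean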;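 note: negative B-score means less thallium flux so channel inhibition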
Kir21 inh: inhibitors of mouse Kir2.1 inward-rectifier potassium channel. Inward rectifier potassium channel 2 (Mus musculus), P35561. HEK293-Kir2.1, FluxOR thallium flux fluorescence; active compounds read low. B-score at 10 µM. hit rate 0.85% among 310,000. AID 1672, 2009;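 active = fluorescence ratio B-score at or below minus 3 SD of library scores, with starting-brightness B-score within 2 SD, cut at about -4.2 in these data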;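 note: channel flux triggered by added potassium and thallium sulfate stimulus; B-score of peak minus minimum fluorescence over baseline after thallium stimulus; more negative B-score means stronger Kir2.1 block with less thallium influx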
Large screens that a line does not name were inactive. Rows were chosen to be rich in hits. Some 3.7% of all compounds tested hit in one or more screens of this group.

CCOC(=O)CNC(=O)C1CCN(S(=O)(=O)c2ccc(-c3nn[nH]n3)cc2)CC1	none
O=C(Nc1nc2c(Br)cc(Br)cc2c(=O)s1)C1CCC1	hERG rescue 5.9
CCCCCOC(=O)c1ccc(OC(=O)c2cncc(Br)c2)cc1	none
CC1Sc2ccc(S(=O)(=O)CCC(=O)NCc3ccc(Cl)cc3)cc2NC1=O (configuration not stated)	none
C/C=C/C=C/[C@H]1Cc2cc(O)cc(O)c2O1	Kir21 inh -4.27 (no result: KCNK3 inh)
CCCCCCCNC(=O)c1ccc(N2CCC3(CC2)OCCO3)c([N+](=O)[O-])c1	KCNK9 inh -6.83
Cc1ccc(-c2cc(-c3ccco3)c(C#N)c(=O)[nH]2)cc1	none
CCCC(C)NCC(=O)Nc1ccccc1-c1ccccc1 (configuration not stated)	Kir21 inh -4.5
COc1cccc2sc(Nc3nc(-c4cc5ccccc5oc4=O)cs3)nc12	KCNK9 inh -7.3
Cc1ccc(CNC(=O)CCS(=O)(=O)c2cccc3nsnc23)cc1	hERG rescue 4.9
O=S(=O)(Cc1ccccc1Cl)NCc1ccccc1	none
C/C(=N\NC(=O)c1ccc(-c2ccccc2)cc1)C1C(=O)c2ccccc2C1=O	KCNQ1 block 7
Cc1cc(C)cc(NC(=S)N(Cc2ccc(Br)cc2)Cc2ccc(C(=O)O)cc2)c1	KCNK9 inh -7.36
COc1ccc(Cl)cc1NC(=O)CN(C)C(=O)Cc1ccc2c(c1)CCC2	Kir21 inh -4.8
O=C(NCc1cccc(Br)c1)c1cc(-c2ccccc2)nn1CC1CC(c2cccc([N+](=O)[O-])c2)=NO1 (configuration not stated)	KCNK9 inh -7.1
COc1cc(CNn2c(C)n[nH]c2=S)cc(Cl)c1OCc1ccc(F)cc1	none
CN(Cc1ccccc1N1CCCC1)C(=O)c1cc2cc(Cl)ccc2o1	KCNK3 inh -9.5 (no result: KCNQ1 pot, KCNQ1 block, hERG rescue, KCNK9 inh, Kir21 inh)
O=C(c1cccc(C(=O)N(c2ccccn2)C2CCCCC2)c1)N(c1ccccn1)C1CCCCC1	none
O=C(Nc1ccc(F)cc1)NC1CCN(Cc2ccccc2)CC1	Kir21 inh -5.2
Cc1c(-c2cc[n+]([O-])cc2)oc2ccc(Br)cc2c1=O	hERG rescue 4.9 (no result: KCNK3 inh)
CC(OC(=O)c1ccccc1C(=O)N(C)Cc1ccccc1)C(=O)NC1(C#N)CCCCC1 (configuration not stated)	none (no result: KCNQ1 pot, KCNQ1 block, hERG rescue, KCNK9 inh, Kir21 inh)
Cc1ccc(S(=O)(=O)N2CCN(C(=O)c3ccccc3Cc3ccccc3)CC2)c(C)c1	none
Cc1[nH]nc(SCC(=O)N2CCCCC2)c1[N+](=O)[O-]	KCNQ1 pot 10
CCCOc1ccc(/C(O)=C2/C(=O)C(=O)N(CCCn3ccnc3)C2c2ccco2)cc1 (configuration not stated)	hERG rescue 6.8
O=c1cc(-c2c(F)c(F)c(F)c(F)c2F)oc2ccccc12	KCNQ1 pot 24, hERG rescue 18.9
COc1cccc(-c2ccc(C#N)c(OC(=O)c3ccc(Cl)cc3)n2)c1	none
O=C(Nc1nc(=O)c2ccccc2s1)c1ccccc1	KCNQ1 pot 11
COc1cc(C(=O)NS(=O)(=O)c2ccccc2C)ccc1Cc1cn(C)c2ccc(NC(=O)OC3CCCC3)cc12	KCNQ1 block 10 (no result: KCNK3 inh)
CC(=O)c1ccc(NC(=S)N2CCCC(C(F)(F)F)C2)cc1 (configuration not stated)	none
O=C(Nc1ccn(CC(=O)N2CCN(c3ccccn3)CC2)c(=O)n1)OCc1ccccc1	none (no result: KCNQ1 pot, KCNQ1 block, hERG rescue, KCNK9 inh, Kir21 inh)
CN(N=Nc1ccc([N+](=O)[O-])cc1)c1ccccc1	none
OCC1(CCOc2ccccc2)CCN(Cc2ccncc2)CC1	none
COc1cccc(-c2nc(CS(=O)(=O)CC(=O)NC3CCCC3)c(C)o2)c1	none
CCCCCCCCN1[C@@H](CC(C)=O)c2cc(C(F)(F)F)ccc2S1(=O)=O	KCNQ1 pot 56
Cc1ccc(C(=O)Oc2ccc(Br)cc2C(=S)N2CCOCC2)cc1	none
COC(=O)c1sccc1NC(=S)NCc1ccc(Cl)cc1	hERG rescue 14
O=C(COc1ccccc1Cl)N1CCNC1=O	none (no result: KCNQ1 pot, KCNQ1 block, hERG rescue, KCNK9 inh, Kir21 inh)
CCCCC(CC(O)COCCC)C(=O)NN (configuration not stated)	none
CC1(C)CC(N(Cc2ccc(F)cc2)C(=O)c2ccc(F)cc2)CCO1 (configuration not stated)	none
Cn1c(N)c(C(=O)COC(=O)COc2cc(Cl)c(Cl)cc2Cl)c(=O)n(C)c1=O	none (no result: KCNQ1 pot, KCNQ1 block, hERG rescue, KCNK9 inh, Kir21 inh)
Cn1cccc1/C=N/NC(=O)CSc1nc2ccccc2n1C	none
COc1ccc(-c2noc3c2-c2nc(-c4cccc(C)c4)sc2CC3)cc1	none
COc1ccc(NC(=O)CSc2nc3ccccc3c(=O)n2CCCN2CCCCC2)c(OC)c1	Kir21 inh -6.1
Cc1ccc(S(=O)(=O)NCc2ccc(C(=O)NCCN(Cc3ccccc3)C(C)C)cc2)cc1	KCNQ1 block 6
CS(=O)(=O)N(CC(=O)N1CCCC1)c1cc(C(F)(F)F)ccc1Cl	none
CCCCCn1c2c(c(=N)c3ccccc31)CCC2	none
Cc1cc(C)n(-c2nc3sc4c(c3c(=O)[nH]2)CCCC4)n1	KCNQ1 pot 13 (no result: KCNK3 inh)
CCOC(=O)C1=C(C)Nc2sc(C(=O)c3ccc(OC)cc3)c(N)c2C1c1ccc(C(=O)OC)cc1 (configuration not stated)	KCNK9 inh -6.7
CC(=O)c1cccc(NC(=O)C(OC(=O)c2ccccc2NS(=O)(=O)c2cccs2)c2ccccc2)c1 (configuration not stated)	KCNK9 inh -7
COCCN(C(=O)c1cc(S(=O)(=O)N2CCCCC2)ccc1Cl)c1c(N)n(CC(C)C)c(=O)[nH]c1=O	none (no result: KCNQ1 pot, KCNQ1 block, hERG rescue, KCNK9 inh, Kir21 inh)
Cc1cc(NC(=O)COC(=O)[C@@H](NS(=O)(=O)c2ccc(Br)cc2)C(C)C)no1	none
CCOC(=O)/C(=C\c1ccccc1)NC(=O)c1ccccc1	none
O=S1(=O)CCC(NS(=O)(=O)c2ccc3ccccc3c2)C1 (configuration not stated)	none
CSc1ccccc1OC1CCN(Cc2ccccc2)CC1	Kir21 inh -13
COCCNC(=O)c1csc(Nc2cccc3ccccc23)n1	none
Cc1ccc(S(=O)(=O)Oc2ccccc2/C=N/Nc2ccc(C(=O)O)cc2)cc1	none
COc1ccc(C(=O)c2coc3ccc(O)c(CN4CCOCC4)c23)cc1	Kir21 inh -4.7
